In ChEMBL document CHEMBL1122744, “2-Chloroethyl (methylsulfonyl)methanesulfonate and related (methylsulfonyl)methanesulfonates. Antineoplastic activity in vivo” (J Med Chem, 1984):
Values joined by “and” are separate entries in the source; they are usually repeats but may differ in a detail not shown here. Equal entries are not always repeated.

Experiments:
Mus musculus [1] = test: Change in weight by day 5, obtained by subtracting treated groups of animals minus control groups of animals at dose 200 mg/kg in exp1.; assay type: functional; conditions: 200 mg/kg
Summary of the method: (§1)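 Mice were inoculated ip with 10^6 P388 leukemia cells on day 0, when treated and control mice weighed 19–22 g. Treatment was given ip once daily on days 1–5, within about 5 min of preparing the solution or suspension. Groups of six (occasionally five) were treated, with 30 untreated inoculated mice as controls. The day-5 weight change is the mean treated change minus the mean control change.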

Mus musculus [2] = test: Change in weight by day 5, obtained by subtracting treated groups of animals minus control groups of animals at dose 100 mg/kg in exp2; assay type: functional; summary of the method: as §1
Mus musculus [3] = test: Change in weight by day 5, obtained by subtracting treated groups of animals minus control groups of animals at dose 150 mg/kg in exp2; assay type: functional; summary of the method: as §1
Mus musculus [4] = test: Change in weight by day 5, obtained by subtracting treated groups of animals minus control groups of animals at dose 50 mg/kg in exp1.; assay type: functional; summary of the method: as §1
Mus musculus [5] = test: Change in weight by day 5, obtained by subtracting treated groups of animals minus control groups of animals at dose 50 mg/kg in exp2; assay type: functional; summary of the method: as §1
Mus musculus [6] = test: Mortality by day 5 expressed as number of mice died to the total treated at dose 100 mg/kg in exp1; 0/6; assay type: ADME, organism-based; parameters: dose 100 mg/kg; conditions: in vivo
Mus musculus [7] = test: Mortality by day 5 expressed as number of mice died to the total treated at dose 100 mg/kg in exp2; 0/6; assay type: ADME, organism-based; parameters: dose 100 mg/kg; conditions: in vivo
Mus musculus [8] = test: Mortality by day 5 expressed as number of mice died to the total treated at dose 150 mg/kg in exp2; 0/6; assay type: ADME, organism-based; parameters: dose 150 mg/kg; conditions: in vivo
Mus musculus [9] = test: Median survival time of the treated control groups, in which there are no 30-day survivors at dose 150 mg/kg in exp2; assay type: functional
Mus musculus [10] = test: Median survival time of the treated control groups, in which there are no 30-day survivors at dose 200 mg/kg in exp1; assay type: functional
Mus musculus [11] = test: Median survival time of the treated control groups, in which there are no 30-day survivors at dose 100 mg/kg in exp1; assay type: functional
Mus musculus [12] = test: Median survival time of the treated control groups, in which there are no 30-day survivors at dose 100 mg/kg in exp2; assay type: functional
Mus musculus [13] = test: Mortality by day 5 expressed as number of mice died to the total treated at dose 200 mg/kg in exp1; 0/6; assay type: ADME, organism-based; parameters: dose 200 mg/kg; conditions: in vivo
Mus musculus [14] = test: Mortality by day 5 expressed as number of mice died to the total treated at dose 50 mg/kg in exp1; 0/6; assay type: ADME, organism-based; parameters: dose 50 mg/kg; conditions: in vivo
Mus musculus [15] = test: Median survival time of the treated control groups, in which there are no 30-day survivors at dose 50 mg/kg in exp1; assay type: functional
Mus musculus [16] = test: Median survival time of the treated control groups, in which there are no 30-day survivors at dose 50 mg/kg in exp2; assay type: functional
Mus musculus [17] = test: Median survival time of the untreated control groups, in which there are no 30-day survivors at dose 50 mg/kg in exp1; assay type: functional
Mus musculus [18] = test: Median survival time of the untreated control groups, in which there are no 30-day survivors at dose 100 mg/kg in exp1; assay type: functional
Mus musculus [19] = test: Median survival time of the untreated control groups, in which there are no 30-day survivors at dose 100 mg/kg in exp2; assay type: functional
Mus musculus [20] = test: Median survival time of the untreated control groups, in which there are no 30-day survivors at dose 150 mg/kg in exp2; assay type: functional
Mus musculus [21] = test: Median survival time of the untreated control groups, in which there are no 30-day survivors at dose 200 mg/kg in exp1; assay type: functional
[22] = Ratio of median survival times for non-survivors at dose 50 mg/kg in exp2; assay type: functional
Summary of the method: (§2)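 Mice were inoculated ip with 10^6 P388 leukemia cells on day 0. Groups of six (occasionally five) were dosed ip qd on days 1–5 with fresh suspensions; 30 mice served as untreated controls. Deaths were recorded daily up to day 60. T/C% compares the median survival of treated non-survivors (<60 days) with the control median. Medians used grouped data when there were no 30-day survivors, otherwise ungrouped data. t = toxic.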

[23] = Ratio of median survival times for non-survivors at dose 100 mg/kg in exp2; assay type: functional; summary of the method: as §2
[24] = Ratio of median survival times for non-survivors at dose 150 mg/kg in exp2; assay type: functional; summary of the method: as §2
[25] = Ratio of median survival times for non-survivors at dose 200 mg/kg in exp1; t= toxic; assay type: ADME, organism-based; parameters: dose 200 mg/kg; conditions: in vivo; summary of the method: as §2
[26] = Ratio of median survival times for non-survivors at dose 100 mg/kg in exp1; assay type: functional; parameters: unit: %; summary of the method: as §2
[27] = Ratio of median survival times for non-survivors at dose 50 mg/kg in exp1; assay type: functional; parameters: unit: %; summary of the method: as §2

For `CCOS(=O)(=O)CS(C)(=O)=O`, the Change in weight (Mus musculus [1]) was -5 and -3.4, the Change in weight (Mus musculus [2]) was -4.3 and the Change in weight (Mus musculus [3]) was -5.4. It also gave a Change in weight (Mus musculus [4]) of -1.4, a Change in weight (Mus musculus [5]) of -1.8 and a Mortality (Mus musculus [6]) of 0. The Mortality (Mus musculus [7]) was 0, the Mortality (Mus musculus [8]) was 0 and the Median survival time (Mus musculus [9]) was 11. The Median survival time (Mus musculus [10]) was 6.9, the Median survival time (Mus musculus [11]) was 18 and the Median survival time (Mus musculus [12]) was 17.9. For the same molecule, the Mortality (Mus musculus [13]) was 0, the Mortality (Mus musculus [14]) was 0 and the Median survival time (Mus musculus [15]) was 13.3. For the same molecule, the Median survival time (Mus musculus [16]) was 14, the Median survival time (Mus musculus [17]) was 11.2 and the Median survival time (Mus musculus [18]) was 11.2. The Median survival time (Mus musculus [19]) was 10.5, the Median survival time (Mus musculus [20]) was 10.5 and the Median survival time (Mus musculus [21]) was 11.2. It also gave a Ratio [22] of 133, a Ratio [23] of 170 and a Ratio [24] of 104. For the same molecule, the Ratio [25] was “Toxic”, the Ratio [26] was 160 and the Ratio [27] was 118.
